Assay results taken from paper PMC7935732 (Targeted Oncology, 2021).
Marks after values point to notes of the source that are not given here.

Experiments:
[1] = tested on: CDK 4; settings: in vitro; cited from earlier work
[2] = Plasma pharmacokinetics, LC-MS/MS, non-compartmental analysis; type: in vivo, human; settings: for CL/F / RAUC (accumulation ratio for AUC0–12): abemaciclib, geometric mean (% CV); for half-life / Cmax / AUC(0-inf) / AUC(0-t) / Vd/F: human, plasma; for Cmax: Mean abemaciclib Cmax
In short: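 Oral test compound, 150 or 200 mg. Plasma was sampled at 1–72 h after a single dose (Cycle 1 Day 1) and at 1–24 h after twice-daily dosing (Day 31), with doses held during sampling. Parent and two major active metabolites were measured by validated LC-MS/MS. Non-compartmental analysis; total active analytes summed. RAUC compares steady-state AUC0–12 with single-dose values. Descriptive statistics by dose.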

[3] = tested on: breast cancer; settings: larger population, including MONARCH plus; cited from earlier work
[4] = tested on: patients with advanced solid tumors; settings: given twice daily on a continuous schedule (every 12 h); mainly Caucasian patients; cited from earlier work
[5] = tested on: Chinese patients with advanced and/or metastatic cancers; assay: Safety and tolerability; type: in vivo, human
In short: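 Safety set: all patients with ≥ 1 dose. Patient-reported AEs were collected during treatment; chemistry, hematology and urinalysis were done at protocol time points. Laboratory and non-laboratory AEs were graded by CTCAE v4.0 and summarized by cohort.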

CCN1CCN(Cc2ccc(Nc3ncc(F)c(-c4cc(F)c5nc(C)n(C(C)C)c5c4)n3)nc2)CC1 [abemaciclib]
Greater potency against CDK 4 than against CDK 6 [1]: 14 times
CL/F ([2]; single oral dose 150 mg (C1D1), N 12): 22.1 (63) L/h
CL/F ([2]; single oral dose 200 mg (C1D1), N 13): 26.4 (74) L/h
RAUC (accumulation ratio for AUC0–12) ([2]; steady state (C1D31) 150 mg every 12 h, n = 5): 1.57 (106)^b
RAUC (accumulation ratio for AUC0–12) ([2]; steady state (C1D31) 200 mg every 12 h, N 10): 2.10 (69)
half-life ([2]; oral, 200 mg): ~24 h
Cmax ([2]; oral, 200 mg, after multiple doses of 150 or 200 mg): 260 to 320 ng/mL
Cmax ([2]; oral, after a single dose): 200 ng/mL
AUC(0-inf) ([2]; po, 150 mg): 6790 ng·h/mL
AUC(0-t) ([2]; po, 150 mg): 1700 ng·h/mL
Vd/F ([2]; po, 150 mg): 767 L
half-life ([2]; po, 150 mg): 22.4 h
AUC(0-inf) ([2]; po, 200 mg): 7580 ng·h/mL
AUC(0-t) ([2]; po, 200 mg): 1740 ng·h/mL
Vd/F ([2]; po, 200 mg): 955 L
half-life ([2]; po, 200 mg): 22.8 h
Incidence of embolism [3]: less than 5%
Maximum tolerated dose (MTD) [4]: 200 mg
Grade 5 TEAE of respiratory failure ([5]; 150 mg cohort): ^aOne patient reported Grade 5 TEAE of respiratory failure in 150 mg cohort
Patients who discontinued study treatment due to leukopenia ([5]; 150 mg cohort): 1 patient
Patients with dose reduction from 150 to 100 mg during Cycle 1 ([5]; 150 mg cohort): 5 patients
Alanine aminotransferase increased, TEAE any grade ([5]; 150 mg every 12 h (n = 12)): 5 (41.7) n (%)
Anemia, TEAE any grade ([5]; 150 mg every 12 h (n = 12)): 7 (58.3) n (%)
Bilirubin increased, TEAE any grade ([5]; 150 mg every 12 h (n = 12)): 4 (33.3) n (%)
Blood creatinine increased, TEAE any grade ([5]; 150 mg every 12 h (n = 12)): 6 (50.0) n (%)
Cough, TEAE any grade ([5]; 150 mg every 12 h (n = 12)): 4 (33.3) n (%)
Decreased appetite, TEAE any grade ([5]; 150 mg every 12 h (n = 12)): 9 (75.0) n (%)
Diarrhea, TEAE any grade ([5]; 150 mg every 12 h (n = 12)): 9 (75.0) n (%)
Leukopenia (white blood cell count decreased), TEAE any grade ([5]; 150 mg every 12 h (n = 12)): 9 (75.0) n (%)
Localized edema, TEAE any grade ([5]; 150 mg every 12 h (n = 12)): 3 (25.0) n (%)
Malaise, TEAE any grade ([5]; 150 mg every 12 h (n = 12)): 7 (58.3) n (%)
Nausea, TEAE any grade ([5]; 150 mg every 12 h (n = 12)): 3 (25.0) n (%)
Neutropenia (neutrophil count decreased), TEAE any grade ([5]; 150 mg every 12 h (n = 12)): 10 (83.3) n (%)
Patients with ≥ 1 TEAE (any grade) ([5]; 150 mg every 12 h (n = 12)): 12 (100.0) n (%)
Thrombocytopenia (platelet count decreased), TEAE any grade ([5]; 150 mg every 12 h (n = 12)): 6 (50.0) n (%)
Vomiting, TEAE any grade ([5]; 150 mg every 12 h (n = 12)): 4 (33.3) n (%)
Patients reporting SAE of pulmonary embolism ([5]; 200 mg cohort): 3 patients
Patients reporting SAE of urinary tract infection ([5]; 200 mg cohort): 1 patient
Patients with dose reduction from 200 to 150 mg during Cycle 1 ([5]; 200 mg cohort): 2 patients
Alanine aminotransferase increased, TEAE any grade ([5]; 200 mg every 12 h (n = 13)): 2 (15.4) n (%)
Anemia, TEAE any grade ([5]; 200 mg every 12 h (n = 13)): 5 (38.5) n (%)
Bilirubin increased, TEAE any grade ([5]; 200 mg every 12 h (n = 13)): 1 (7.7) n (%)
Blood creatinine increased, TEAE any grade ([5]; 200 mg every 12 h (n = 13)): 8 (61.5) n (%)
Cough, TEAE any grade ([5]; 200 mg every 12 h (n = 13)): 4 (30.8) n (%)
Decreased appetite, TEAE any grade ([5]; 200 mg every 12 h (n = 13)): 6 (46.2) n (%)
Diarrhea, TEAE any grade ([5]; 200 mg every 12 h (n = 13)): 11 (84.6) n (%)
Leukopenia (white blood cell count decreased), TEAE any grade ([5]; 200 mg every 12 h (n = 13)): 7 (53.8) n (%)
Localized edema, TEAE any grade ([5]; 200 mg every 12 h (n = 13)): 2 (15.4) n (%)
Malaise, TEAE any grade ([5]; 200 mg every 12 h (n = 13)): 6 (46.2) n (%)
Nausea, TEAE any grade ([5]; 200 mg every 12 h (n = 13)): 6 (46.2) n (%)
Neutropenia (neutrophil count decreased), TEAE any grade ([5]; 200 mg every 12 h (n = 13)): 9 (69.2) n (%)
Patients with ≥ 1 TEAE (any grade) ([5]; 200 mg every 12 h (n = 13)): 13 (100.0) n (%)
Thrombocytopenia (platelet count decreased), TEAE any grade ([5]; 200 mg every 12 h (n = 13)): 5 (38.5) n (%)
Vomiting, TEAE any grade ([5]; 200 mg every 12 h (n = 13)): 4 (30.8) n (%)
Anemia TEAE ([5]; Grade 3, 150 mg (n = 12)): 2 (16.7) n (%)
Blood bilirubin increased TEAE ([5]; Grade 3, 150 mg (n = 12)): 1 (8.3) n (%)
Diarrhea TEAE ([5]; Grade 3, 150 mg (n = 12)): 1 (8.3) n (%)
Embolism TEAE ([5]; Grade 3, 150 mg (n = 12)): 1 (8.3) n (%)
Hyponatraemia TEAE ([5]; Grade 3, 150 mg (n = 12)): 2 (16.7) n (%)
Leukopenia (white blood cell count decreased) TEAE ([5]; Grade 3, 150 mg (n = 12)): 0 n (%)
Lung infection TEAE ([5]; Grade 3, 150 mg (n = 12)): 1 (8.3) n (%)
Malaise TEAE ([5]; Grade 3, 150 mg (n = 12)): 1 (8.3) n (%)
Muscular weakness TEAE ([5]; Grade 3, 150 mg (n = 12)): 1 (8.3) n (%)
Neutropenia (neutrophil count decreased) TEAE ([5]; Grade 3, 150 mg (n = 12)): 5 (41.7) n (%)
Patients with ≥ 1 TEAE of Grade ≥ 3 ([5]; Grade 3, 150 mg (n = 12)): 8 (66.7) n (%)
Thrombocytopenia (platelet count decreased) TEAE ([5]; Grade 3, 150 mg (n = 12)): 3 (25.0) n (%)
Vomiting TEAE ([5]; Grade 3, 150 mg (n = 12)): 0 n (%)
Anemia TEAE ([5]; Grade 3, 200 mg (n = 13)): 0 n (%)
Blood bilirubin increased TEAE ([5]; Grade 3, 200 mg (n = 13)): 0 n (%)
Diarrhea TEAE ([5]; Grade 3, 200 mg (n = 13)): 3 (23.1) n (%)
Embolism TEAE ([5]; Grade 3, 200 mg (n = 13)): 0 n (%)
Hyponatraemia TEAE ([5]; Grade 3, 200 mg (n = 13)): 0 n (%)
Leukopenia (white blood cell count decreased) TEAE ([5]; Grade 3, 200 mg (n = 13)): 3 (23.1) n (%)
Lung infection TEAE ([5]; Grade 3, 200 mg (n = 13)): 0 n (%)
Malaise TEAE ([5]; Grade 3, 200 mg (n = 13)): 0 n (%)
Muscular weakness TEAE ([5]; Grade 3, 200 mg (n = 13)): 0 n (%)
Neutropenia (neutrophil count decreased) TEAE ([5]; Grade 3, 200 mg (n = 13)): 3 (23.1) n (%)
Patients with ≥ 1 TEAE of Grade ≥ 3 ([5]; Grade 3, 200 mg (n = 13)): 6 (46.2) n (%)
Thrombocytopenia (platelet count decreased) TEAE ([5]; Grade 3, 200 mg (n = 13)): 2 (15.4) n (%)
